From ChEMBL document CHEMBL1156322, “Synthesis and biological evaluation of nitrogen-containing benzophenone analogues as TNF-alpha and IL-6 inhibitors with antioxidant activity” (Bioorg Med Chem Lett, 2010)
Calls of active or inactive are those of the source. The rule behind the calls is not given here.

Assays:
[1] = system: Radical scavenging activity; experiment: Antioxidant activity assessed as DPPH free radical scavenging activity at 1 uM after 2 mins by spectrophotometry; type: functional
[2] = system: Radical scavenging activity; experiment: Antioxidant activity assessed as DPPH free radical scavenging activity at 1 uM after 4 mins by spectrophotometry; type: functional
[3] = system: Radical scavenging activity; experiment: Antioxidant activity assessed as DPPH free radical scavenging activity at 1 uM after 6 mins by spectrophotometry; type: functional
[4] = system: Radical scavenging activity; experiment: Antioxidant activity assessed as DPPH free radical scavenging activity at 1 uM after 8 mins by spectrophotometry; type: functional
[5] = system: Radical scavenging activity; experiment: Antioxidant activity assessed as DPPH free radical scavenging activity at 1 uM after 10 mins by spectrophotometry; type: functional
THP-1 [6] = experiment: Antiinflammatory activity in LPS-stimulated human THP1 cells assessed as inhibition of TNFalpha formation at 10 uM pretreated 30 mins before LPS challenge measured after 24 hrs by ELISA; type: functional; set-up: scale not given: the % may be the effect or the level left
Method in brief: (§1)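 PMA-differentiated human THP-1 cells in RPMI 1640 with 10% FBS, penicillin and streptomycin. Compound or vehicle (0.5% DMSO) was added for 30 min at 37 °C, then E. coli 0127:B8 LPS. Cells were incubated 24 h at 37 °C, 5% CO2. Supernatant TNF-α and IL-6 were measured by ELISA. Percent inhibition of release was calculated versus control.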

THP-1 [7] = experiment: Antiinflammatory activity in LPS-stimulated human THP1 cells assessed as inhibition of IL6 formation at 10 uM pretreated 30 mins before LPS challenge measured after 24 hrs by ELISA; type: functional; set-up: scale not given: the % may be the effect or the level left; method in brief: as §1
THP-1 [8] = experiment: Antiinflammatory activity in LPS-stimulated human THP1 cells assessed as inhibition of IL6 formation at 1 uM pretreated 30 mins before LPS challenge measured after 24 hrs by ELISA; type: functional; set-up: scale not given: the % may be the effect or the level left; method in brief: as §1
[9] = Cytotoxicity against LPS-stimulated human THP-1 cells at 10 uM after 24 hrs by CCK-8 assay; conditions: THP-1, 24 h
[10] = system: Radical scavenging activity; experiment: Antioxidant activity assessed as DPPH free radical scavenging activity at 1 mM after 20 mins by spectrophotometry
THP-1 [11] = experiment: Antiinflammatory activity in LPS-stimulated human THP1 cells assessed as inhibition of TNFalpha formation at 1 uM pretreated 30 mins before LPS challenge measured after 24 hrs by ELISA; type: functional; set-up: scale not given: the % may be the effect or the level left; method in brief: as §1

## COc1cc(OC)c(C(=O)c2cccc(F)c2)c(O)c1CN1CCCC1
[1]
  Activity: 0.92%
[2]
  Activity: 4.51%
[3]
  Activity: 2.11%
[4]
  Activity: 3.78%
[5]
  Activity: 4.78%
THP-1 [6]
  Activity: 1%
THP-1 [7]
  Activity: 93%
THP-1 [8]
  Activity: 34%
[9]
  Activity: 34%
[10]
  Activity: 7.29%

## COc1cc(OC)c(C(=O)c2cccc(F)c2)c(O)c1CN1CCN(C)CC1
[1]
  Activity: 9.5%
[2]
  Activity: 15.8%
[3]
  Activity: 18.5%
[4]
  Activity: 19.4%
[5]
  Activity: 22.6%
THP-1 [6]
  Activity: 54%
THP-1 [7]
  Activity: 97%
THP-1 [8]
  Activity: 47%
[9]
  Activity: 22%
[10]
  Activity: 40.4%

## COc1cc(OC)c(C(=O)c2cccc(Cl)c2)c(O)c1CN1CCCCC1
[1]
  Activity: 9.2%
[2]
  Activity: 11.4%
[3]
  Activity: 14.8%
[4]
  Activity: 20.9%
[5]
  Activity: 22.8%
THP-1 [6]
  Activity: 11%
THP-1 [7]
  Activity: 83%
THP-1 [8]
  Activity: 33%
[9]
  Activity: 31%
[10]
  Activity: 45.3%

## COc1cc(OC)c(C(=O)c2ccccc2F)c(O)c1CN1CCCCC1
[1]
  Activity: 13.7%
[2]
  Activity: 16.9%
[3]
  Activity: 23%
[4]
  Activity: 28.9%
[5]
  Activity: 34.6%
THP-1 [6]
  Activity: 0%
THP-1 [7]
  Activity: 84%
THP-1 [8]
  Activity: 18%
[9]
  Activity: 31%
[10]
  Activity: 73.3%

## O=C(O)c1cc(O)c(O)c(O)c1
[1]
  Activity: 18.2%
[2]
  Activity: 22.7%
[3]
  Activity: 19.4%
[4]
  Activity: 38.4%
[5]
  Activity: 46.9%

## COc1cc(OC)c(C(=O)c2cccc(F)c2)c(O)c1CN1CCOCC1
[1]
  Activity: inactive
[2]
  Activity: inactive
[3]
  Activity: inactive
[4]
  Activity: inactive
[5]
  Activity: inactive
THP-1 [6]
  Activity: 21%
THP-1 [7]
  Activity: 86%
THP-1 [8]
  Activity: 35%
[9]
  Activity: 42%
[10]
  Activity: inactive

## COc1cc(OC)c(C(=O)c2ccccc2F)c(O)c1CN1CCN(C)CC1
[1]
  Activity: 3.3%
[2]
  Activity: 3.95%
[3]
  Activity: 4%
[4]
  Activity: 5.4%
[5]
  Activity: 6.2%
THP-1 [6]
  Activity: 19%
THP-1 [7]
  Activity: 83%
THP-1 [8]
  Activity: 21%
[9]
  Activity: 40%
[10]
  Activity: 17.5%

## COc1cc(OC)c(C(=O)c2cccc(Cl)c2)c(O)c1CN1CCCC1
[1]
  Activity: 0.5%
[2]
  Activity: 1.6%
[3]
  Activity: 1.82%
[4]
  Activity: 2.1%
[5]
  Activity: 2.11%
THP-1 [6]
  Activity: 37%
THP-1 [7]
  Activity: 81%
THP-1 [8]
  Activity: 41%
[9]
  Activity: 53%
[10]
  Activity: 5.13%

## COc1cc(OC)c(C(=O)c2ccccc2F)c(O)c1CN1CCOCC1
[1]
  Activity: 3.5%
[2]
  Activity: 4.2%
[3]
  Activity: 4.74%
[4]
  Activity: 6.8%
[5]
  Activity: 8.21%
THP-1 [6]
  Activity: 27%
THP-1 [7]
  Activity: 89%
THP-1 [8]
  Activity: 19%
[9]
  Activity: 39%
[10]
  Activity: 19.7%

## COc1cc(OC)c(C(=O)c2ccccc2Br)c(O)c1CN1CCOCC1
[1]
  Activity: 0.8%
[2]
  Activity: 1.2%
[3]
  Activity: 1.9%
[4]
  Activity: 2.11%
[5]
  Activity: 2.95%
THP-1 [6]
  Activity: 65%
THP-1 [7]
  Activity: 97%
THP-1 [8]
  Activity: 19%
[9]
  Activity: 66%
[10]
  Activity: 6.23%

## COc1cc(O)c(C(=O)c2cccc(F)c2)c(OC)c1
[1]
  Activity: inactive
[2]
  Activity: inactive
[3]
  Activity: inactive
[4]
  Activity: inactive
[5]
  Activity: inactive
THP-1 [6]
  Activity: 0%
THP-1 [7]
  Activity: 81%
THP-1 [8]
  Activity: 38%
[9]
  Activity: 24%
[10]
  Activity: inactive

## C[C@@H]1C[C@H]2[C@@H]3CCC4=CC(=O)C=C[C@]4(C)[C@@]3(F)[C@@H](O)C[C@]2(C)[C@@]1(O)C(=O)CO [DEXAMETHASONE]
THP-1 [11]
  Activity: 73%

## COc1cc(O)c(C(=O)c2cccc(Cl)c2)c(OC)c1
[1]
  Activity: 3.21%
[2]
  Activity: 3.9%
[3]
  Activity: 4.2%
[4]
  Activity: 6.52%
[5]
  Activity: 7.6%
THP-1 [6]
  Activity: 0%
THP-1 [7]
  Activity: 78%
THP-1 [8]
  Activity: 31%
[9]
  Activity: 49%
[10]
  Activity: 16.4%

## COc1cc(OC)c(C(=O)c2cccc(Cl)c2)c(O)c1CN1CCN(C)CC1
[1]
  Activity: inactive
[2]
  Activity: inactive
[3]
  Activity: inactive
[4]
  Activity: inactive
[5]
  Activity: inactive
THP-1 [6]
  Activity: 100%
THP-1 [7]
  Activity: 100%
THP-1 [8]
  Activity: 54%
[9]
  Activity: 77%
[10]
  Activity: inactive

## COc1cc(O)c(C(=O)c2ccccc2Br)c(OC)c1
[1]
  Activity: inactive
[2]
  Activity: inactive
[3]
  Activity: inactive
[4]
  Activity: inactive
[5]
  Activity: inactive
THP-1 [6]
  Activity: 11%
THP-1 [7]
  Activity: 72%
THP-1 [8]
  Activity: 7%
[9]
  Activity: 43%
[10]
  Activity: inactive

## COc1cc(OC)c(C(=O)c2cccc(F)c2)c(O)c1CN1CCCCC1
[1]
  Activity: 4.2%
[2]
  Activity: 5.98%
[3]
  Activity: 9.25%
[4]
  Activity: 11.8%
[5]
  Activity: 13.7%
THP-1 [6]
  Activity: 0%
THP-1 [7]
  Activity: 87%
THP-1 [8]
  Activity: 30%
[9]
  Activity: 27%
[10]
  Activity: 24.7%

## COc1cc(OC)c(C(=O)c2ccccc2Br)c(O)c1CN1CCN(C)CC1
[1]
  Activity: 3.2%
[2]
  Activity: 3.95%
[3]
  Activity: 4.5%
[4]
  Activity: 6.8%
[5]
  Activity: 7.59%
THP-1 [6]
  Activity: 20%
THP-1 [7]
  Activity: 81%
THP-1 [8]
  Activity: 9%
[9]
  Activity: 23%
[10]
  Activity: 13.5%

## COc1cc(OC)c(C(=O)c2ccccc2F)c(O)c1CN1CCCC1
[1]
  Activity: 3.6%
[2]
  Activity: 4.24%
[3]
  Activity: 6.45%
[4]
  Activity: 9.5%
[5]
  Activity: 11.9%
THP-1 [6]
  Activity: 10%
THP-1 [7]
  Activity: 87%
THP-1 [8]
  Activity: 15%
[9]
  Activity: 27%
[10]
  Activity: 24.8%

## COc1cc(OC)c(C(=O)c2ccccc2Br)c(O)c1CN1CCCCC1
[1]
  Activity: 10.8%
[2]
  Activity: 14.2%
[3]
  Activity: 17.7%
[4]
  Activity: 25.4%
[5]
  Activity: 32.5%
THP-1 [6]
  Activity: 78%
THP-1 [7]
  Activity: 98%
THP-1 [8]
  Activity: 22%
[9]
  Activity: 61%
[10]
  Activity: 64.4%

## COc1cc(OC)c(C(=O)c2cccc(Cl)c2)c(O)c1CN1CCOCC1
[1]
  Activity: 5.52%
[2]
  Activity: 6.44%
[3]
  Activity: 9.45%
[4]
  Activity: 14.6%
[5]
  Activity: 15.9%
THP-1 [6]
  Activity: 1%
THP-1 [7]
  Activity: 83%
THP-1 [8]
  Activity: 42%
[9]
  Activity: 39%
[10]
  Activity: 33.4%

## COc1cc(O)c(C(=O)c2ccccc2F)c(OC)c1
[1]
  Activity: 8.2%
[2]
  Activity: 12.5%
[3]
  Activity: 13.6%
[4]
  Activity: 16.8%
[5]
  Activity: 18.9%
THP-1 [6]
  Activity: 47%
THP-1 [7]
  Activity: 71%
THP-1 [8]
  Activity: 11%
[9]
  Activity: 53%
[10]
  Activity: 32.4%

## COc1cc(OC)c(C(=O)c2ccccc2Br)c(O)c1CN1CCCC1
[1]
  Activity: inactive
[2]
  Activity: inactive
[3]
  Activity: inactive
[4]
  Activity: inactive
[5]
  Activity: inactive
THP-1 [6]
  Activity: 99%
THP-1 [7]
  Activity: 100%
THP-1 [8]
  Activity: 19%
[9]
  Activity: 84%
[10]
  Activity: inactive
